In ChEMBL document CHEMBL1130393, “Antitumor agents. 178. Synthesis and biological evaluation of substituted 2-aryl-1,8-naphthyridin-4(1H)-ones as antitumor agents that inhibit tubulin polymerization” (J Med Chem, 1997):

How the values were obtained:
U-251 = assay: In vitro antitumor activity against U-251 tumor cell lines; assay type: functional; conditions: Homo sapiens
NCI-H460 = assay: In vitro antitumor activity against NCI-H460 tumor cell lines; assay type: functional; conditions: Homo sapiens
CAKI-1 = assay: In vitro antitumor activity against CAKI-1 tumor cell lines; assay type: functional; conditions: Homo sapiens
SK-MEL-5 = assay: In vitro antitumor activity against SK-MEL-5 tumor cell lines; assay type: functional; conditions: Homo sapiens
SF-295 = assay: In vitro antitumor activity against SF-295 tumor cell lines; assay type: functional; conditions: Homo sapiens
Tumor Cell line [1] = assay: In vitro antitumor activity against NCI 's human tumor cell lines; assay type: functional; conditions: read-out: Average log GI50 (converted)
How it was run: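 NCI in vitro screen of 60 human tumor cell lines. […] The value is calculated from all cell lines tested.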

MDA-MB-435 = assay: In vitro antitumor activity against MDA-MB-435 NCI 's human tumor cell lines; assay type: functional
PC-3 = assay: In vitro antitumor activity against PC-3 tumor cell lines; assay type: functional; conditions: Homo sapiens
HL-60 = assay: In vitro antitumor activity against HL-60(TB) tumor cell lines; assay type: functional; conditions: Homo sapiens
HCT-116 = assay: In vitro antitumor activity against HCT116 tumor cell lines; assay type: functional; conditions: Homo sapiens
MDA-N = assay: In vitro antitumor activity against MDA-N tumor cell lines; assay type: functional; conditions: Homo sapiens
OVCAR-3 = assay: In vitro antitumor activity against OVCAR-3 tumor cell lines; assay type: functional; conditions: Homo sapiens
Tubulin = Tubulin (Bos taurus, UniProt Q6B856+Q862L2+Q862F3); assay: Inhibition of tubulin polymerization; assay type: functional
[2] = system: Panel colon (Carcinoma cell lines); assay: log molar concentration required to cause total growth inhibition of colon tumor cell lines; assay type: functional; conditions: Homo sapiens, read-out: Log TGI (converted)
How it was run: (§1)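 TGI from the NCI 60 human tumor cell line in vitro screen: log of the molar drug concentration causing total growth inhibition, reported for the named cell panel.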

[3] = system: Panel renal (Carcinoma cell lines); assay: log molar concentration required to cause total growth inhibition of renal tumor cell lines; assay type: functional; conditions: Homo sapiens, read-out: Log TGI (converted); how it was run: as §1
[4] = system: Panel breast (Carcinoma cell lines); assay: log molar concentration required to cause total growth inhibition of breast tumor cell lines; assay type: functional; conditions: Homo sapiens, read-out: Log TGI (converted); how it was run: as §1
[5] = system: Panel ovarian (Carcinoma cell lines); assay: log molar concentration required to cause total growth inhibition of ovarian tumor cell lines; assay type: functional; conditions: Homo sapiens, read-out: Log TGI (converted); how it was run: as §1
Tubulin (Bos taurus) = Tubulin (Bos taurus) (UniProt Q6B856+Q862L2+Q862F3); assay: Inhibition of radiolabeled colchicine binding to tubulin; assay type: protein assay; design: concentration or dose not given beside the values; conditions: concentration not given here
How it was run: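 Measured by DEAE-cellulose filter binding. The 0.1 mL mixture held bovine brain tubulin 1.0 µM, 1.0 M monosodium glutamate (pH 6.6), 1 mM MgCl2, 0.1 mM GTP, 5.0 µM [3H]colchicine, 5% DMSO and inhibitor at 5.0 µM. It was incubated 20 min at 37 °C, filtered through two DEAE-cellulose papers, washed with water and counted by liquid scintillation.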

NSCLC = assay: log molar concentration required to cause total growth inhibition of non-small cell lung tumor cell lines; assay type: functional; conditions: Homo sapiens, read-out: Log TGI (converted); how it was run: as §1
[6] = system: Panel prostate (Carcinoma cell lines); assay: log molar concentration required to cause total growth inhibition of prostate tumor cell lines; assay type: functional; conditions: Homo sapiens, read-out: Log TGI (converted); how it was run: as §1
[7] = system: Panel CNS (Carcinoma cell lines); assay: log molar concentration required to cause total growth inhibition of CNS cancer cell lines; assay type: functional; conditions: Homo sapiens, read-out: Log TGI (converted); how it was run: as §1
Leukemic tumor cell line = assay: log molar concentration required to cause total growth inhibition of leukemic tumor cell lines; assay type: functional; conditions: Homo sapiens, read-out: Log TGI (converted); how it was run: as §1
Melanoma tumor cell line = assay: log molar concentration required to cause total growth inhibition of melanomic tumor cell lines; assay type: functional; conditions: Homo sapiens, read-out: Log TGI (converted); how it was run: as §1
Tumor Cell line [8] = assay: log molar concentration required to cause total growth inhibition of NCI 's human tumor cell lines; assay type: functional; conditions: read-out: Log TGI (converted)
How it was run: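 NCI 60 human tumor cell line in vitro screen. TGI is the log molar concentration giving total growth inhibition, calculated from all cell lines tested.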

SMILES | GI50 (U-251) | GI50 (NCI-H460) | GI50 (CAKI-1) | GI50 (SK-MEL-5) | GI50 (SF-295) | GI50 (Tumor Cell line [1]) | GI50 (MDA-MB-435) | GI50 (PC-3) | GI50 (HL-60) | GI50 (HCT-116) | GI50 (MDA-N) | GI50 (OVCAR-3) | IC50 (Tubulin) | inhibition (Tubulin (Bos taurus)) | further results
Cc1cccc(-c2cc(O)c3ccc(C)nc3n2)c1 | 200 nM | 17.8 nM | 0.427 µM | 126 nM | 60.3 nM | 97.7 nM | 32.4 nM | 138 nM | 26.9 nM | 120 nM | 31.6 nM | 490 nM | 1.9 µM | – | –
Cc1ccc2c(O)cc(-c3cccc(Cl)c3)nc2n1 | 64.6 nM | 41.7 nM | 0.0417 µM | 31.6 nM | 22.9 nM | 170 nM | < 10 nM | > 100000 nM | 28.8 nM | 25.7 nM | > 100000 nM | < 10 nM | 0.89 µM | 38% | TGI [2]: 3090 nM; TGI [3]: > 100 µM; TGI [4]: 3800 nM; TGI [5]: 10.5 µM; TGI (NSCLC): 24.5 µM; TGI [6]: > 100 µM; TGI [7]: 1.95 µM; TGI (Leukemic tumor cell line): > 100000 nM; TGI (Melanoma tumor cell line): 69.2 µM; TGI (Tumor Cell line [8]): 21.4 µM
Cc1cc(C)c2c(O)cc(-c3cccc4ccccc34)nc2n1 | 372 nM | 631 nM | 9.55 µM | 468 nM | 589 nM | 1050 nM | 191 nM | 759 nM | 245 nM | 380 nM | 234 nM | 347 nM | 0.78 µM | 15% | –
Cc1cnc2nc(-c3ccc4ccccc4c3)cc(O)c2c1 | 468 nM | 398 nM | 0.617 µM | 363 nM | 550 nM | 741 nM | 105 nM | 407 nM | 141 nM | 468 nM | 132 nM | 355 nM | 2.1 µM | – | –
Cc1cc(C)c2c(O)cc(-c3ccc4ccccc4c3)nc2n1 | 15800 nM | 13200 nM | 51.3 µM | 2190 nM | 14800 nM | 13500 nM | 2950 nM | 5500 nM | 3470 nM | 12600 nM | 3240 nM | 20000 nM | > 40 µM | – | –
Cc1ccnc2nc(-c3ccc4ccccc4c3)cc(O)c12 | 646 nM | 1050 nM | 2.4 µM | 437 nM | 1480 nM | 1200 nM | 204 nM | 1380 nM | 204 nM | 427 nM | 204 nM | 1290 nM | 1.8 µM | – | –
Cc1ccc2c(O)cc(-c3cccc4ccccc34)nc2n1 | 15.5 nM | 17.4 nM | 6.03 µM | 13.8 nM | 24 nM | 66.1 nM | < 10 nM | 30.2 nM | < 10 nM | < 10 nM | < 10 nM | < 10 nM | 0.66 µM | 40% | –
Oc1cc(-c2ccc3ccccc3c2)nc2ncc(Cl)cc12 | 4790 nM | 4070 nM | 7.59 µM | 2950 nM | 5500 nM | 5750 nM | 851 nM | 3090 nM | 1780 nM | 3980 nM | 1550 nM | 2630 nM | 2.5 µM | – | –
Cc1cc(C)c2c(O)cc(-c3cccc(F)c3)nc2n1 | 64.6 nM | 53.7 nM | 0.0355 µM | 37.1 nM | 33.1 nM | 85.1 nM | < 10 nM | 61.7 nM | 37.1 nM | < 10 nM | 12.9 nM | 18.2 nM | 0.74 µM | 29% | TGI [2]: 1170 nM; TGI [3]: 49 µM; TGI [4]: 1000 nM; TGI [5]: 5.5 µM; TGI (NSCLC): 2.51 µM; TGI [6]: 49 µM; TGI [7]: 9.77 µM; TGI (Leukemic tumor cell line): 2450 nM; TGI (Melanoma tumor cell line): 13.8 µM; TGI (Tumor Cell line [8]): 5.62 µM
Cc1cccc(-c2cc(O)c3c(C)cc(C)nc3n2)c1 | 53700 nM | 44700 nM | 56.2 µM | 34700 nM | 64600 nM | 38000 nM | 20000 nM | 31600 nM | 12900 nM | 17800 nM | 20900 nM | 30200 nM | 2.3 µM | – | –
